These results are taken from article PMC7299768 (Journal of controlled release : official journal of the …, 2020).

One data set is described as follows: Drug loading efficiency. It is filed as physicochemical. The note with it: (encapsulated drug/total drug) x100%; natural lipid NPs. An outline of the steps:
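Loading into natural-lipid nanoparticles measured by dialysis in 10 K MWCO mini devices pre-equilibrated with release medium (3% MeOH, 0.1% Polysorbate 80 in PBS, pH 7.4). Entrapped drug is apical minus basal concentration; free drug is basal concentration. Quantified by HPLC-UV (C18 column, 282 nm). Efficiency = encapsulated/total drug ×100%, from three batches.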

For data set [1] the following is noted: cited from earlier work.
A short description of data set [2]: Pharmacokinetics and tissue bio-distribution after single oral administration. The class given is in vivo, C57BL/6J mice. The note with it: for Level in most of the blood samples: after oral free-6-S or 6-S-NL 5 mg/kg. The essentials:
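Single oral gavage of 5 mg/kg to fasted (4 h) female C57BL/6J mice, as free test compound in 0.5% CMC-Na/PBS or as lipid nanoparticles in PBS. Sparse sampling, 3 mice/time point: blood (K₂EDTA) 5 min–8 h; stomach, small intestine, colon, liver and kidney 15 min–8 h. Acetonitrile precipitation, LC-MS/MS (MRM) of parent and metabolites. Cmax and Tmax observed; T1/2 = ln2/k.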

In another data set the test system is inflamed Raw 264.7 cells. Put plainly: In vitro anti-inflammation assay. The following applies: 1.0 μg/mL; for IL-1β gene expression / IL-6 gene expression / IL-10 gene expression / TNF-α gene expression: LPS-inflamed Raw 264.7 cells, RT-PCR; for Anti-inflammatory activities compared with 6-shogaol: inflamed Raw 264.7 cells. It is filed as cell-based.
In a further data set the test system is wounded Caco-2 BBE cells. Nature of the data set: In vitro wound-healing assay. The class given is cell-based. The following applies: 0.6 mL of 1.0 μg/mL solution; ECIS. The essentials: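 Caco-2 BBE cells were grown on ECIS 8W1E electrode plates in humidified 5% CO₂. At confluence, medium with or without test compound (1.0 μg/mL) or control formulation was added. Monolayers were wounded by a 30 s pulse (40 kHz, 4.5 V), and recovery was followed as impedance, with resistance measured at 500 Hz and 1 V.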

Where [3] appears, read: oral 5 mg/kg, compared to the 6-S-NL group.

In the data set “Drug loading efficiency”, `CCCCC/C=C/C(=O)CCc1ccc(O)c(OC)c1` [6-shogaol] gave a Drug loading efficiency of 89.1 ± 2.6%. Moreover, the “Effective 6-shogaol concentration in vitro” value in data set [1] is on record as “about 1 μg/mL”. Further, the “Tmax of 6-shogaol in the colon” value in data set [2] (oral 5 mg/kg) came out at 1.5 h. In data set [2] (oral 5 mg/kg, compared to 6-S-NL), the “M13 concentrations in the small intestine, comparison” value is given as “higher”. Also, in data set [2] (setting [3]), the “AUC values of M2 and M13 in liver and kidney tissues, comparison” value is on record as “higher”; the “Exposure (AUC) of 6-shogaol in stomach and small intestine tissues, comparison” value is given as “significantly higher”.
For the molecule `CCCCCC(CC(=O)CCc1ccc(O)c(OC)c1)SC[C@H](N)C(=O)O` (stereo partly shown) [M2], the Drug loading efficiency in “Drug loading efficiency” is given as 91.3 ± 3.1%. For the same molecule, in the data set with inflamed Raw 264.7 cells, the IL-1β gene expression entry was “down-regulate”, the IL-6 gene expression entry is “down-regulate”, the IL-10 gene expression entry is on record as “up-regulate” and the TNF-α gene expression result is recorded as “down-regulate”. For the same molecule, in the data set with inflamed Raw 264.7 cells, the “Anti-inflammatory activities compared with 6-shogaol” value is listed as “higher”. Besides, the “Level in most of the blood samples” value in data set [2] is reported as “below the LLOQ”. Further, in the data set on wounded Caco-2 BBE cells, the “Healing of wounded Caco-2 epithelial monolayers compared with 6-shogaol” value is given as “healed significantly faster”.
`CCCCCC(CC(=O)CCc1ccc(O)c(OC)c1)SC[C@H](NC(=O)CC[C@H](N)C(=O)O)C(=O)NCC(=O)O` (stereo partly shown) [M13] gave a Drug loading efficiency in “Drug loading efficiency” of 83.3 ± 1.9%. Moreover, in the data set with inflamed Raw 264.7 cells, the IL-1β gene expression entry was “down-regulate”, the IL-6 gene expression entry is given as “down-regulate”, the IL-10 gene expression result is listed as “up-regulate” and the TNF-α gene expression result is listed as “down-regulate”. The “Anti-inflammatory activities compared with 6-shogaol” value in the data set on inflamed Raw 264.7 cells was “higher”. The “Level in most of the blood samples” value in data set [2] is given as “below the LLOQ”. For the same molecule, in the data set with wounded Caco-2 BBE cells, the “Healing of wounded Caco-2 epithelial monolayers compared with 6-shogaol” value was “healed significantly faster”.
